Assay results from the array DNA melting data of Ke et al. (doi:10.1101/2024.01.08.574731).

Assays:
[1] = folding enthalpy; higher = less favourable; fluorescence melt of hairpins on a sequencing array, two-state fit; settings: sodium 0.088 M
In short: (§1)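 Folding enthalpy and melting temperature come from bootstrapped two-state fits to Cy3 fluorescence of library hairpins carrying annealed Cy3 and quencher oligos on a sequenced MiSeq flow cell. Imaging was done in 50 mM Na-HEPES pH 8.0, 25 mM NaCl, stepping by 2.5 °C up to 60 °C, and signals were normalised to pre-quench Cy3 and to control constructs. Results of four replicates were combined by inverse variance, and fitted temperatures were raised by 9.35 °C to match UV melts.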

[2] = melting temperature; fluorescence melt of hairpins on a sequencing array, two-state fit, raised by 9.35 °C to match UV melts; settings: sodium 0.088 M
In short: as §1

Sequence | folding enthalpy [1] | Tm [2]
GAAGGCGAAAGCCACTTC ((((((....)))..))) | -13.1 kcal/mol | 40.6 °C
GTCGCCGAAAGGCTGGAC ((((((....)))..))) | -13.1 kcal/mol | 44 °C
AGCGAGAAATCGCT (((((....))))) | -20.7 kcal/mol | 53.7 °C
GTACCGCGAAAGCGTTAC (((.(((....))).))) | -21 kcal/mol | 42.9 °C
GTGTGTACGAAAGTACAC (((..(((....)))))) | -14.8 kcal/mol | 64.2 °C
GATCCGACTTCGGATC ((((((....)))))) | -39.6 kcal/mol | 57.4 °C
GGTGAACGAAAGTTACC (((.(((....)))))) | -23.4 kcal/mol | 40.6 °C
GCATCGTCGAAAGACTGC (((..(((....)))))) | -15.8 kcal/mol | 36.8 °C
GGTAGAGGAAACTCTGCC ((.((((....)))).)) | -34.2 kcal/mol | 49.2 °C
GATCACCGAGTGATC ((((((...)))))) | -34.9 kcal/mol | 55.4 °C
GCGTGGGGAAACCCACAC (.(((((....))))).) | -11.6 kcal/mol | 46.9 °C
GATCTGGTGACAGATC ((((((....)))))) | -40.8 kcal/mol | 56.4 °C
GATCCCCCCGGGGATC ((((((....)))))) | -39.7 kcal/mol | 65.9 °C
GCAAAGCGAAAGCAATGC (((..((....))..))) | -12.1 kcal/mol | 34.5 °C
GATCCTGTCGAGGATC ((((((....)))))) | -36.3 kcal/mol | 57.2 °C
GCTCCCGAAAGGGGCAGC ((((((....)))..))) | -12.5 kcal/mol | 49.8 °C
GCTCCTGGAAACAGGAAC (.(((((....))))).) | -19.3 kcal/mol | 36.6 °C
GATCCTTGCCAGGATC ((((((....)))))) | -31 kcal/mol | 51.5 °C
GGACAATCGAAAGATTCC (((..(((....)))))) | -8.86 kcal/mol | 27.5 °C
GCGATGCGAAAGCCTGGC ((.(.((....)).).)) | -11.5 kcal/mol | 29.1 °C
GATCGAAAAGTCGATC ((((((....)))))) | -28.5 kcal/mol | 45.9 °C
GCCCACGGAAACGTGAGC ((.((((....)))).)) | -27.2 kcal/mol | 50.9 °C
GTTATGACGAAAGTCAAC (((..(((....)))))) | -10.5 kcal/mol | 26.2 °C

Sequence | folding enthalpy [1] | Tm [2]
CCAAAGAAATTTGG (((((....))))) | -8.79 kcal/mol | 30.9 °C
GATCGGTCCGCCGATC ((((((....)))))) | -42.5 kcal/mol | 60.1 °C
GATCTAACTCTAGATC ((((((....)))))) | -21.1 kcal/mol | 39.6 °C
GGATAACGAAAGTTTCC (((.(((....)))))) | -20.4 kcal/mol | 40.1 °C
GCAGTAGGAAACTGCTGC ((((.((....)).)))) | -31 kcal/mol | 57 °C
GTCGCCGAAAGGCCAGAC ((((((....)))..))) | -13.5 kcal/mol | 40.7 °C
GCTAAGCGAAAGCCAAGC (((..((....))..))) | -20.3 kcal/mol | 38 °C
GCGCTGCGAAAGCGGAGC ((.(.((....)).).)) | -21.4 kcal/mol | 63.3 °C
GGCCTCGAAAGAGAGGCC ((((((....)))..))) | -29.1 kcal/mol | 66.9 °C
GAGATAGAAATATCTC ((((((....)))))) | -26.9 kcal/mol | 39 °C
CGGAGGAAACTCCG (((((....))))) | -20.5 kcal/mol | 57.1 °C
GTAGTCGGAAACGGCTAC ((((.((....)).)))) | -43.1 kcal/mol | 54.6 °C
GCTTAGCGAAAGCACAGC (((..((....))..))) | -15.8 kcal/mol | 38.6 °C
GCCAAGCGAAAGCTGCGC ((..(((....)))..)) | -20.8 kcal/mol | 51.6 °C
CGCGGAAAATCCGCG ((((((...)))))) | -42.4 kcal/mol | 62.3 °C
GATCTAGGGATAGATC ((((((....)))))) | -30.8 kcal/mol | 42.3 °C
GGCGGCGAAAGCCGAGCC ((((((....)))..))) | -12.3 kcal/mol | 58 °C
GTGCGAGGAAACTTGCGC (.((.((....)).)).) | -18.1 kcal/mol | 46 °C
GGGAACCGAAAGGTCCC (((.(((....)))))) | -20.9 kcal/mol | 57.3 °C
GGCAGAGAAATCTGCC ((((((....)))))) | -32.8 kcal/mol | 63.5 °C
GATCAGCGGGCTGATC ((((((....)))))) | -38.8 kcal/mol | 63.8 °C
GGACGCGAAAGCGATCC ((((((....))).))) | -16.7 kcal/mol | 57.4 °C
GATCTAAAGGTAGATC ((((((....)))))) | -18.5 kcal/mol | 33.9 °C

Sequence | folding enthalpy [1] | Tm [2]
GCTGCGCGAAAGCATAGC (((..((....))..))) | -18.2 kcal/mol | 46.5 °C
GCCTCGCGAAAGCGTAGC ((..(((....)))..)) | -11.8 kcal/mol | 44 °C
GTAACCGAAAGGTTTAC ((((((....))).))) | -14.2 kcal/mol | 43 °C
GCAAGAGGAAACTCCTGC (((.(((....))).))) | -18.2 kcal/mol | 35.2 °C
GCCTCGGGAAACCGAGAC (.(((((....))))).) | -15.8 kcal/mol | 46.2 °C
GGAATTGGAAACAATCCC ((.((((....)))).)) | -20.1 kcal/mol | 35.6 °C
GTACTTGGAAACAGGTAC ((((.((....)).)))) | -32.4 kcal/mol | 40.1 °C
GTAGTTGGAAACAGTTAC (((..((....))..))) | -9.43 kcal/mol | 28.7 °C
GGTAGCGCGAAAGCGACC (((..(((....)))))) | -13.3 kcal/mol | 40 °C
GGGACCGAAAGGTTCCCC ((((((....)))..))) | -15.4 kcal/mol | 59.7 °C
GGTATACGAAAGTAACC (((.(((....)))))) | -19.3 kcal/mol | 34.9 °C
GTTCCCGAAAGGGGCAAC ((((((....)))..))) | -9.18 kcal/mol | 30.2 °C
GTTGACGAAAGTCAAAC ((((((....))).))) | -13.9 kcal/mol | 51.3 °C
GCGCCGCGAAAGCTGTGC ((.(.((....)).).)) | -20.4 kcal/mol | 53.9 °C
GGCTACACGAAAGTGGCC (((..(((....)))))) | -24.3 kcal/mol | 51.6 °C
GCACGGCGAAAGCTGGGC ((.(.((....)).).)) | -31.5 kcal/mol | 67.5 °C
GATCTGTGCTCAGATC ((((((....)))))) | -39 kcal/mol | 50.6 °C
CGACAGCGGAAACGCTCG (((..(((....)))))) | -12.9 kcal/mol | 40.3 °C
GATCGTCAAAACGATC ((((((....)))))) | -40 kcal/mol | 55.1 °C
GATCACTCGGGTGATC ((((((....)))))) | -37.4 kcal/mol | 57.6 °C
GCAGGTGGAAACACCTAC (.(((((....))))).) | -15.4 kcal/mol | 39.3 °C
GCCTGCTCGAAAGAGGGC (((..(((....)))))) | -15.7 kcal/mol | 44.5 °C
GCGTAGGCACGC ((((....)))) | -14.1 kcal/mol | 60.8 °C

Sequence | folding enthalpy [1] | Tm [2]
GATTCAGGAAACTGAGTC ((.((((....)))).)) | -31.1 kcal/mol | 38.5 °C
GTCGTAGGAAACTACGGC (.(((((....))))).) | -36.3 kcal/mol | 52.8 °C
GATCAACGAATTGATC ((((((....)))))) | -25.8 kcal/mol | 38.5 °C
GCAACGCGAAAGCTCTGC (((..((....))..))) | -9.33 kcal/mol | 34.6 °C
GCGGTCGAAAGACAACGC ((((((....)))..))) | -27.7 kcal/mol | 56.6 °C
GTTGCTCCGAAAGGAAAC (((..(((....)))))) | -10 kcal/mol | 28.1 °C
GATTAGGGAAACCTGATC (((.(((....))).))) | -24.1 kcal/mol | 38 °C
GATCAAACACTTGATC ((((((....)))))) | -28.7 kcal/mol | 37.9 °C
GCCGTCGAAAGACGAGGC ((((((....)))..))) | -17.8 kcal/mol | 55.5 °C
GCACAGGGAAACCCATGC (((..((....))..))) | -17.6 kcal/mol | 32 °C
GCTGGCGAAAGCCATAGC ((((((....)))..))) | -16.2 kcal/mol | 52.3 °C
GCTACTACGAAAGTAAGC (((..(((....)))))) | -13.6 kcal/mol | 29.5 °C
GCATTTGGAAACAGATGC ((((.((....)).)))) | -33.4 kcal/mol | 44 °C
GCGTGCGAAAGCATCGC ((((((....))).))) | -30.9 kcal/mol | 67.2 °C
GATCTGGATCCAGATC ((((((....)))))) | -55.9 kcal/mol | 54.1 °C
GATCGTATGAACGATC ((((((....)))))) | -31 kcal/mol | 53.6 °C
GCACTTTCGAAAGAATGC (((..(((....)))))) | -14.6 kcal/mol | 33.2 °C
GGCCACGAAAGTGGTGCC ((((((....)))..))) | -12.7 kcal/mol | 49.9 °C
GCATTGCGAAAGCATGC (((.(((....)))))) | -34.3 kcal/mol | 55.7 °C
GGACATGGAAACATATCC (((.(((....))).))) | -21.6 kcal/mol | 30.5 °C
GGCGCCGAAAGGCTGGCC ((((((....)))..))) | -22.3 kcal/mol | 62.3 °C
GCGTTTGGAAACAGACGC ((((.((....)).)))) | -39.4 kcal/mol | 52.7 °C
GATCCGGCCGCGGATC ((((((....)))))) | -41.5 kcal/mol | 58 °C
